Source: PubChem BioAssay
This is a sample that favours compounds with a hit; in the whole collection about 4% have one here.
NTR1 ag = agonists of human NTR1, primary screen, imaging, U2OS cells, beta-arrestin-GFP, high content; NTR1-U2OS beta-arrestin-GFP spot imaging, agonist mode; activation, % at 20 µM; 0.17% of 330,000 active; AID 493036, 2011;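 active = activation at or above 40% of the spot to cytoplasm intensity ratio, with at least 20 cells analyzed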;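 also: 0% = DMSO without peptide and 100% = 100 nM NTR1 peptide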
OX1R antag-1 = OX1R (HCRTR1) antagonists, primary screen, fluorescence, CHO/OX1R cells, Fluo-8 calcium, orexin A; Orexin/Hypocretin receptor type 1 (Homo sapiens), O43613; Fluo-8 calcium fluorescence; inhibition, % at 5 µM; 0.43% of 330,000 active;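 active = inhibition above its plate's threshold, mean inhibition of all tested compounds on the plate plus 3 SD, cut at about 37% in these data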;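 also: 0% = orexin A challenge wells and 100% = SB-334867-A antagonist wells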
Target sequence (O43613 whole entry, looked up): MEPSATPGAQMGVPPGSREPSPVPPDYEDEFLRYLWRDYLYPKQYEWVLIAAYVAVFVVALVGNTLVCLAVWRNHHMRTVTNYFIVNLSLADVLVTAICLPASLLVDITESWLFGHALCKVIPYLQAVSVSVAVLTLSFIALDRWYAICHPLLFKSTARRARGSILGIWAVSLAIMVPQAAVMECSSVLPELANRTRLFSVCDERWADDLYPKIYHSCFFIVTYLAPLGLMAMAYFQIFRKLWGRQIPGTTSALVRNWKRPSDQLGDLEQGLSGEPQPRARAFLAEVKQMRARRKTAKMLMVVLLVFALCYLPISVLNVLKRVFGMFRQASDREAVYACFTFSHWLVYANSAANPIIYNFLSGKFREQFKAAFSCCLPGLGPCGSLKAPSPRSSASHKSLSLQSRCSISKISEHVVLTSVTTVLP
TAAR1 antag = human TAAR1 antagonists, primary screen, Fluo-8 calcium fluorescence, CHO RD-HGA16 cells | Trace amine-associated receptor 1 (Homo sapiens), Q96RJ0 | antagonist | inhibition, % at 3 µM | 1.5% of 360,000 active | AID 624466, 2012;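 active = inhibition above a per-plate cutoff, the mean inhibition of test compounds on that plate plus 3 SD, cut at about 49% in these data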;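 also: 0% = DMSO plus EC80 beta-PEA response and 100% = DMSO alone without agonist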
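Test system: RD-HGA16 CHO cells with stable hTAAR1 and Gα16 / Probe or stimulus: EC80 β-phenethylamine stimulus / Times: seeding 17-24 h prior, 75-min 37 °C, 30-min RT dye loading / Detection: Fluo-8 calcium-sensitive fluorescence / Read-out basis: % inhibition scaled between DMSO and EC80 PEA controls / Repeats: singlicate, one well per test compound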
TAAR1 ag = human TAAR1 agonists, primary screen, Fluo-8 calcium fluorescence, CHO RD-HGA16 cells; 0.99% of 360,000 active; activation, % at 3 µM; AID 624467, 2012; Trace amine-associated receptor 1 (Homo sapiens), Q96RJ0; vehicle wells 0%, saturating PEA agonist 100%;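 active = activation above the mean activation of all test compounds in the run plus 3 SD, cut at about 38% in these data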
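Assay system: CHO-derived RD-HGA16 cells with stable Gα16 and human TAAR1; timing: 17-24 h seeding, 75 min 37 °C dye, 30 min RT; read-out: % activation from peak over basal fluorescence ratio, DMSO-to-PEA scaled; measured by: kinetic Fluo-8 calcium fluorescence; benchmarks: low control DMSO, high control PEA (EC100); doses: 3 µM single concentration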
CHO parental Ca = ATP-evoked calcium signal inhibitors, parental CHO, primary screen, counter-screen for OX1R antagonist project, cell-based, fluorescence, Fluo-8 calcium dye; parental CHO-K1, ATP-induced calcium, Fluo-8 fluorescence; inhibition, % at 5.6 µM; 0.63% of 330,000 active; AID 463079, 2010;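 active = inhibition above that plate's mean sample inhibition plus 3 SD, cut at about 26% in these data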;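 also: 0% = ATP-challenged DMSO wells and 100% = DMSO wells without ATP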
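test system = CHO parental line | reagent = ATP stimulus | measured by = intracellular calcium via Fluo-8 no-wash fluorescent dye | control set = ATP and no-ATP DMSO wells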
OX1R antag-2 = antagonists of human orexin 1 receptor (OX1R). Orexin/Hypocretin receptor type 1 (Homo sapiens), O43613. OX1R-expressing cells, FRET antagonist read-out. inhibition, % at 6.6 µM. 1.8% of 330,000 active; in the data active = inhibition mostly above about 38%, no sharp cut-off; inactive = mostly below about 40%;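 also: 0% = agonist challenge alone and 100% = reference antagonist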
NTR1 ag confirm = NTR1 agonists, single-dose retest, confirmation, imaging, U2OS cells, beta-arrestin-GFP, single concentration; NTR1-U2OS beta-arrestin-GFP translocation imaging; shares compounds with NTR1 ag; AID 504550, 2011; 38% of 480 active; activation, % at 20 µM;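 active = mean activation at 20 µM of at least 40%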;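 also: 0% = DMSO without peptide and 100% = 100 nM NTR1 peptide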
* hit, by the source's call; / = not tested or not shown.

SMILES	NTR1 ag	OX1R antag-1	TAAR1 antag	TAAR1 ag	CHO parental Ca	OX1R antag-2	NTR1 ag confirm
Cc1ccc(-c2nc3cccnc3o2)cc1NC(=O)COc1ccc(C(C)(C)C)cc1	62*	37	69*	17	40*	63	22
CC(C)CN(C(=O)c1cccc(F)c1)c1c(N)n(CC(C)C)c(=O)[nH]c1=O	42*	7	-20	4	-2	4	-1
O=[N+]([O-])c1ccc2c(c1)CO[C@]21O[C@H](CCO)C[C@H](O)[C@H]1O	/	/	3	3	/	/	/
c1ccc(C(c2ccccc2)N2CCN(c3nc4ccccc4n4cnnc34)CC2)cc1	42*	-12	5	4	0	1	50*
COCCn1c(=N)c(C(=O)NCCc2ccc(OC)cc2)cc2c(=O)n3cccc(C)c3nc21	3	-36	-4	3	-19	30	/
COc1cccc(/C=C/C(=O)c2cccc([N+](=O)[O-])c2)c1OC	59*	-24	11	-1	-23	15	59*
O=C(NS(=O)(=O)c1cccc(F)c1)[C@H]1O[C@@H](n2ccc(=O)[nH]c2=O)[C@H](O)[C@@H]1O	/	/	-28	2	/	/	/
O=C(/C=C/c1c(F)cccc1Cl)c1ccc(O)cc1	63*	4	-26	1	10	34	5
CSCCC(NS(=O)(=O)c1ccc(Cl)cc1)C(=O)OCC(=O)c1c(C)[nH]c2ccccc12 (stereo unspecified)	41*	79*	81*	19	82*	76*	25
Cc1cccc(NC(=O)c2nc[nH]c2C(=O)N[C@H](C)c2ccccc2)c1	48*	-10	16	4	10	0	13
O=[N+]([O-])c1ccc(Nc2c3ccccc3nc3ccccc23)cc1	44*	/	24	11	/	/	10
CCOc1ccc(-c2cc(C(=O)OC)[nH]n2)cc1	1	-26	-24	-1	-5	22	/
O=C(N/N=C/c1ccc(-c2ccc([N+](=O)[O-])cc2)o1)C(O)c1ccccc1 (stereo unspecified)	2	-17	-6	4	-12	18	/
O=C(NCCc1ccccc1)c1ccc2nc(-c3ccco3)c(-c3ccco3)nc2c1	2	-20	/	/	-18	26	/
COc1ccc2[nH]c3c(N4CCC(O)(c5cccc(C(F)(F)F)c5)CC4)ncnc3c2c1	49*	-14	51*	14	-6	13	8
CCOC(=O)c1cc(-c2ccccc2)sc1NC(=O)C(C)Sc1nnc(N)s1 (stereo unspecified)	44*	-13	10	-1	-7	18	25
Fc1cnc(N/N=C/c2ccc(-c3ccc(Br)cc3)o2)nc1N1CCOCC1	41*	-28	-29	7	-3	25	24
CCOC(=O)C1=C(C)NC(C)=C(C(=O)OCC)C1/C=C/c1ccccc1OC	14	-21	8	0	-18	15	/
CC(C)(C)C1CCc2c(sc(NC(=O)CSc3ncn[nH]3)c2C#N)C1 (stereo unspecified)	41*	-17	11	7	-2	11	31
Cc1ccc(-c2csc(-c3c[nH]c4ccccc34)n2)c(C)c1	46*	-19	32	5	-2	20	4
CCCc1nnc(NC(=O)Cn2c(=O)oc3ccccc32)s1	-1	-16	12	20	2	-2	/
COc1cc(C(=O)N/N=C/c2ccc(OC(=O)c3ccccc3Cl)c(OC)c2)ccc1O	24	/	/	/	/	/	/
COC(=O)C1=C(C)N(Cc2ccccc2C(F)(F)F)C(=NCc2ccccc2C(F)(F)F)NC1c1ccc(F)cc1 (stereo unspecified)	/	/	-24	-1	/	/	/
COc1ccc(CCNC(=O)[C@@H](NC(=O)N2CC(=O)Nc3ccccc32)C(C)C)cc1OC	2	7	-5	0	1	8	/
Clc1ccc(CN2CCc3c([nH]c4ccccc34)C2)cc1Cl	65*	-6	-12	34	15	5	1
SMILES	NTR1 ag	OX1R antag-1	TAAR1 antag	TAAR1 ag	CHO parental Ca	OX1R antag-2	NTR1 ag confirm
Cc1ccc(C)c(NS(=O)(=O)c2ccc(NC(=O)CSc3ccc(Cl)cc3)cc2)c1	14	-13	-9	17	-6	-2	/
COCCN(C(=O)CCC(=O)Nc1ccccn1)C(C(=O)NC(C)C)c1ccc(C)cc1 (stereo unspecified)	-1	-18	-2	-1	-16	22	/
CCCCn1c(SCC(=O)N2CCC(C)CC2)nc2cc(S(N)(=O)=O)ccc21	44*	-23	/	/	-5	10	50*
COc1ccc(CC(=O)Nc2ccc3c(c2)OC2(CCCC2)O3)c(OC)c1	/	/	4	-3	/	/	/
COc1ccc(C2CC(c3ccccc3)=NN2c2ccc(C(N)=O)cc2)cc1 (stereo unspecified)	41*	-10	23	19	-32	2	20
O=C(Nc1ccc([N+](=O)[O-])cc1)Nc1ccc(N2CCOCC2)c2nonc12	42*	5	-3	15	5	6	65*
CCCNC(=O)c1noc2c1CCc1ccccc1-2	-4	-16	9	-1	-4	11	/
Cc1ccc2cc(CCNS(=O)(=O)c3ccc(Br)cc3)c(=O)[nH]c2c1C	1	-37	20	-1	-10	23	/
COc1cc(-c2[nH]ncc2CN2CCN(Cc3cccs3)CC2)cc(OC)c1OC	2	-33	-11	3	-26	3	/
CC1(c2ccccc2)CC(C)(C)n2c(O)c(C3=NC(=S)NC3=O)c3cccc1c32 (stereo unspecified)	42*	-34	-21	28	-24	1	27
COc1ccccc1N(CC(=O)NCCN1CCOCC1)S(=O)(=O)c1ccc(C)cc1	0	-9	-5	1	-1	28	/
Cc1ccc(NC(=O)c2nc[nH]c2C(=O)N[C@H](C)c2ccccc2)cc1	41*	-21	13	6	-12	3	13
CCc1nc2ccc(C(=O)NCCOc3ccc(OC)cc3)cn2c1N(C)Cc1ccc(OC)cc1	/	/	43	0	/	/	/
